Source: PubChem (several laboratories)
The list is not random: actives were taken first. Their share in the collection is about 2.8%.
UBC13 inh – blocks human UBC13 polyubiquitin chain formation. P61088. TR-FRET. inhibition, % at 20 µM. 330,000 compounds, 0.47% hits; in the data active means inhibition above about 45%, passing the limit was not always enough
Target sequence (P61088 whole entry, looked up): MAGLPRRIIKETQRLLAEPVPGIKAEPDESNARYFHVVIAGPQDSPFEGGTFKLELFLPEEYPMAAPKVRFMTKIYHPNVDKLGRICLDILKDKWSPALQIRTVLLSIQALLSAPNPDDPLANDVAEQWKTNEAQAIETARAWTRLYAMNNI
AI-2 QS mod – modulators of Vibrio harveyi AI-2 quorum sensing system | activity change, % at 7.5 µM | Vibrio harveyi JMH597 AI-2 luminescence/OD600 ratio, 9 h; active compounds read low; strain lacks LuxN and CqsS sensors; 0 = neutral-control median | AID 2094 | 300,000 compounds, 0.4% hits; in the data active means activity change below about -75%, passing the limit was not always enough;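 further: luminescence divided by OD600 gain over 9 h not by final OD600 alone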
p-CIP stab down – lowers stability of the mouse p/CIP coactivator protein | decrease of EGFP signal, % at 10 µM | Q05BA5 | F442A p/CIP-EGFP cells, EGFP fluorescence, 16 h | 290,000 compounds, 0.01% hits;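 active means EGFP signal decrease of at least 30% at 10 µM or well 3 SD below plate mean, unless failing retest; inactive means the rest, including hits failing retest or dose response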
PP1 counter – PP1-alpha (human) inhibition in PP5 counter-screen; purified PP1alpha, OMFP fluorescence; P62136; 320,000 compounds, 0.9% hits; AID 2235; inhibition, % at 6.7 µM;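 active means inhibition above the mean inhibition of all tested compounds plus 3 SD, computed separately for each screening campaign, cut at about 15% in these data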
T cruzi inh – T. cruzi replication inhibition | 300,000 compounds, 1.4% hits | inhibition, % (concentration not given with the values) | T. cruzi beta-gal in NIH3T3, luminescence, 90 h;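 active means mean inhibition across valid replicates above about 55%, limit read from the data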;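 further: signal also drops with host cell toxicity which is not excluded here; 0% = plate median of DMSO wells and 100% = zero luminescence signal; higher percent means less beta-gal luminescence so fewer parasites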
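Incubation – ≥90 h infection period, 3 h prior cell attachment · System – NIH/3T3 fibroblasts plus reporter T. cruzi · Doses – compound pinned at 50 nL/well, DMSO · Read-out basis – percent inhibition of parasite-derived β-gal signal · Signal – luminescent β-galactosidase signal after 60 min lysis · Also added – 5000 T. cruzi trypomastigotes/well · Medium – Low-serum DMEM with 2% FBS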
JMH597 growth – retest: inhibitors of Vibrio harveyi JMH597 growth. shares compounds with AI-2 QS mod. OD600 absorbance, 9 h; lacks LuxN and CqsS sensors. growth inhibition, % at 7.5 µM. 750 compounds, 1% hits. AID 2726;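 active means every replicate shows growth inhibition above 50%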
BB721 const-QS lum – retest counter-screen: luminescence loss in constitutive-on quorum sensing strain BB721; shares compounds with AI-2 QS mod; Vibrio harveyi BB721 luminescence, 9 h; inhibition, % at 7.5 µM; AID 2727; 750 compounds, 95% hits;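 active means inhibition above about 80% in every replicate, not just on average, limit read from the data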
BB721 growth rt – retest: blocks Vibrio harveyi BB721 growth | shares compounds with AI-2 QS mod | OD600 absorbance, 9 h | growth inhibition, % at 7.5 µM | 750 compounds, 3% hits | AID 2728;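 active means every replicate shows growth inhibition above 50%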
JMH597 AI-2 mod – Vibrio harveyi AI-2 signaling luminescence modulation – JMH597 strain, confirmation; shares compounds with AI-2 QS mod; Vibrio harveyi JMH597 AI-2 quorum sensing luminescence, 9 h; luxN and CqsS knockout, AI-2 only; inhibition, % at 7.5 µM; 750 compounds, 97% hits;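 active means every replicate shows more than 75% inhibition of signal versus neutral control wells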
* marks the source's active call; other numbers are inactive results; u = inconclusive; x = not tested or not shown.

SMILES	UBC13 inh	AI-2 QS mod	p-CIP stab down	PP1 counter	T cruzi inh	JMH597 growth	BB721 const-QS lum	BB721 growth rt	JMH597 AI-2 mod
CN(C)S(=O)(=O)c1ccc(NC(=O)CN2C(=O)NC3(CCCC3)C2=O)cc1	7	-79*	4	-3	-4	9	u	12	82*
O=C(CN1C(=O)c2ccccc2C1=O)Nc1cccc([N+](=O)[O-])c1	1	-95*	0	-4	-16	13	99*	-1	99*
CC(C)(C)c1ccc(/C=C/C(=O)N2CCCCC2)cc1	x	-86*	-5	x	-17	12	94*	13	97*
Cc1cccc(NC(=O)CN2C(=O)NC(C)(c3ccc4c(c3)OCO4)C2=O)c1 (stereo unspecified)	7	-87*	-5	2	-11	-5	88*	4	92*
CCOC(=O)c1sc(NC(=O)COC(=O)c2ccco2)nc1C	5	-89*	1	-3	3	10	97*	-5	98*
CN(C)CCN(Cc1ccco1)C(=O)c1cc2c(Cl)nc3ccccc3c2s1	16	14	-10	-2	63*	x	x	x	x
N#Cc1ccccc1S(=O)(=O)N1CCN(CC(=O)NCC2(N3CCOCC3)CCCCC2)CC1	-7	x	x	-7	x	x	x	x	x
CCOC(=O)NC(=O)c1cn(-c2ccc(OC)cc2)c(=O)[nH]c1=O	3	13	16	-1	-17	x	x	x	x
COc1ccc(C(NC(=O)CN2C(=O)NC3(CCc4ccccc43)C2=O)c2ccc(OC)cc2)cc1 (stereo unspecified)	5	x	x	x	x	x	x	x	x
CCOc1cccc2c1OC1(C)CC2NC(=O)N1c1cccc(C(=O)NCc2ccccn2)c1 (stereo unspecified)	3	-95*	-2	1	-3	6	-6	0	6
CCOC(=O)c1cccc(NC(=O)CSc2nc3cccnc3n2C)c1	8	x	-30	-4	x	x	x	x	x
O=C(CCl)Nc1ccc(N=Nc2ccccc2)cc1	x	-91*	-2	x	-66	74*	100*	103*	99*
O=C(COC(=O)C1CC2CCCC(C1)C2=O)Nc1cccc(F)c1 (stereo unspecified)	-6	x	x	-1	x	x	x	x	x
O=C(Cc1ccc(Cl)cc1)Nc1ccc(Br)cc1	10	-30	-5	-4	5	x	x	x	x
Cc1c(NC(=O)COC(=O)/C=C/c2cccc(Cl)c2)c(=O)n(-c2ccccc2)n1C	-3	x	x	-2	x	x	x	x	x
COc1cc(NC(=O)Cn2nnc(-c3ccccc3N)n2)cc(OC)c1	2	-89*	6	-1	16	20	98*	19	98*
CCn1c(O)c(N=NC(=O)C(O)c2ccccc2)c2ccccc21 (stereo unspecified)	-16	10	0	0	-2	x	x	x	x
COc1ccc(CNC(=O)C2CSC(=O)C2)cc1 (stereo unspecified)	-6	4	-6	-3	56*	x	x	x	x
O=C(CN1C(=O)NC2(CCOc3ccccc32)C1=O)Nc1cccc(Cl)c1 (stereo unspecified)	1	-93*	-7	-4	3	-5	96*	-8	98*
O=C(NC(=S)NNC(=O)c1cccs1)c1ccccc1	-17	-40	-12	1	-5	x	x	x	x
O=C(Cc1ccc(Br)cc1)Nc1cccc(Cl)c1	11	-82*	-2	-1	21	-20	88*	7	88*
